Sampled rows, rich in hits. Any-hit rate of the full collection: about 3.1%.
Cneo AK release – Cryptococcus neoformans cell lysis inducers, primary screen, AK release luminescence, single concentration. C. neoformans lysis, adenylate kinase release luminescence, 4 h; normalised: neutral wells 0, clomiphene wells 100. lysis activity, % at 15 µM. 0.2% of 360,000 active. AID 651654, 2012;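 active = mean lysis activity across replicates of at least 80%, whatever share of replicates individually reach that level; inactive = mean lysis activity below 80%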
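Material – log-phase Cryptococcus neoformans yeast cells · Input – 5 × 10^6 yeast cells/mL · Medium – fresh YPD growth medium · Doses – single compound concentration per well · Timing – static 4 h at 37 °C with compound, 1 h detection · Detection – adenylate kinase release luminescence · Read-out – signal increase indicating cell lysis · Control set – Clomiphene as positive lysis control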
miR122 inh – miR-122 Renilla sensor signal increase in Huh7, primary screen, miR-122 inhibitor project, cell-based, single point, plate reader | Huh7 miR-122 Renilla luciferase sensor, 48 h; neutral wells = 0, positive control = 100 | activation (reporter increase), % at 12.5 µM | 0.3% of 340,000 active;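 active = mean replicate activation score at least 90 and every replicate individually at or above 90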;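 also: higher luciferase means less miR-122 activity so hits act as miR-122 inhibitors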
HIV Env fusion – inhibitors of HIV-1 Env-driven cell-cell fusion, primary screen, HeLa-JRFL effector, CEM21 target cells, luciferase; inhibition, % at 12.3 µM; 1.1% of 360,000 active;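 active = mean replicate inhibition score of at least 50 and every replicate individually at or above 50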;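 also: 0% = plate neutral controls and 100% = maraviroc near 300 nM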
GSIS activator – GLuc luminescence reporter in INS-1E cells, primary screen for activators of glucose-dependent secretion of insulin; INS-1E GLuc reporter insulin secretion, 2-3 h; 0.61% of 370,000 active; activation, % at 16.6 µM;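 active = lowest replicate activation of at least 40%, so every replicate reaches that level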;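 also: 0% = median of neutral control wells and 100% = median of IBMX positive control wells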
F508del corr – F508del CFTR correction, initial screen, CFBE line, single point | CFBE cells, YFP halide quenching; stimulated with forskolin plus potentiator P3; % fluorescence drop versus neutral controls | activity (quench increase), % at 7.58 µM | 0.36% of 350,000 active | AID 720511, 2013;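 active = mean added fluorescence quench of at least 8% versus neutral control, with both replicates also reaching 8%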;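 also: cells transiently co-express mutant CFTR-F508del with the halide-sensitive YFP; corrector assay measuring rescue of mutant channel to the surface after 24 h compound exposure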
rRNA inh HTS – reduced GFP signal of wild-type E. coli, primary screen, bacterial rRNA inhibitor project, GFP/RFP fluorescence, OD600, single point. GFP signal change (wild-type ribosome), % (no concentration beside the values). E. coli WT GFP vs humanized-ribosome RFP mutants, 24 h; stronger effect = lower value; DMSO median 0, no signal -100. 1.6% of 350,000 active;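 active = significant combined selectivity score with lowered wild-type GFP, culture density cut under 30%, mutant RFP and density less affected; inactive = any of these conditions unmet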
* marks the source's active call; other numbers are inactive results; [ ] = another dose, or the depositor's remark.

C[C@H](CO)N1C[C@H](C)[C@@H](CN(C)C(=O)Nc2ccc3c(c2)OCO3)OCc2ccccc2-c2ccccc2C1=O was read as HIV Env fusion 15[16.7 µM], GSIS activator 9, F508del corr 1 and rRNA inh HTS -1.
For Cc1cc(C)c2nc(N(CCCN(C)C)C(=O)C3=COCCO3)sc2c1 the results were Cneo AK release 0, miR122 inh -5, HIV Env fusion 3, GSIS activator -6, F508del corr 4 and rRNA inh HTS -3.
For Cc1c(C(=O)NCc2ccc(F)cc2)c(-c2ccccc2)nn1-c1ccccc1 the results were Cneo AK release 4, miR122 inh 9 and HIV Env fusion -12.
For COc1cc(SC)ccc1C(=O)Nc1ccc2c(c1)OCCO2 the results were Cneo AK release -30, miR122 inh -2, GSIS activator 3, F508del corr 0 and rRNA inh HTS -25*.
For COc1ccc(C(=O)NCC(c2ccco2)N2CCc3ccccc32)c(OC)c1 (centres undefined) the results were Cneo AK release 4, HIV Env fusion 9, GSIS activator 2, F508del corr 5 and rRNA inh HTS -24*.
N#CC(CO)(Cc1ccc(OC(F)F)cc1)c1nc2ccccc2[nH]1 (centres undefined) was read as HIV Env fusion -7, GSIS activator -14 and rRNA inh HTS -21*.
`COc1ccc(C[C@@H]2CCn3nncc3COC[C@@H](c3ccccc3)NC2=O)cc1` gave GSIS activator 6 and rRNA inh HTS 0.
C/C=C/c1cnc2c(c1)C(=O)N([C@@H](C)CO)C[C@H](C)[C@@H](CN(C)C(=O)c1ccc3c(c1)OCO3)O2 was read as Cneo AK release 8, miR122 inh 5[16.7 µM], HIV Env fusion -11[16.7 µM], GSIS activator -8, F508del corr -3 and rRNA inh HTS -3.
Screening Nn1c(SCC(=O)N2CCCC2)nnc1C1CCCCC1 returned Cneo AK release 0, miR122 inh 0, HIV Env fusion 30, F508del corr 2 and rRNA inh HTS 1.
Screening C[C@H](NC(=O)C[C@@H]1CC[C@@H]2[C@H](COC[C@H](O)CN2C(=O)Nc2ccccc2)O1)c1ccccc1 returned Cneo AK release -2, miR122 inh 2[16.7 µM], GSIS activator 8, F508del corr 1 and rRNA inh HTS 1.
Screening CC(=O)N(C)C[C@H]1Oc2ccccc2CC(=O)N(C)C[C@@H]1C returned GSIS activator 0 and rRNA inh HTS 1.
Screening C[C@H](CO)N1C[C@H](C)[C@@H](CN(C)Cc2ccc(C(=O)O)cc2)Oc2ccc(NC(=O)Nc3ccc(C(F)(F)F)cc3)cc2CC1=O returned Cneo AK release -1, miR122 inh 2[16.7 µM], HIV Env fusion 27[16.7 µM], GSIS activator 7, F508del corr -1 and rRNA inh HTS -2.
`O=C1C=C(c2c(O)ccc3ccccc23)c2ccccc2C1=O` gave miR122 inh 7, HIV Env fusion 13, GSIS activator 41*, F508del corr -3 and rRNA inh HTS -34.
CCCCOCCCNC(=O)C[C@@H]1C[C@@]2(C(=O)OC)CCCCC=C2N(Cc2ccco2)C1=O was read as HIV Env fusion 62*, GSIS activator -6, F508del corr -2 and rRNA inh HTS -3.
For COC(=O)C1=C(C)N(Cc2ccc(C(F)(F)F)cc2)C(=NCc2ccccc2)NC1c1ccc(Cl)cc1 (centres undefined) the results were HIV Env fusion 19, GSIS activator 726*, F508del corr 2 and rRNA inh HTS -42*.
For Cc1cccc(C(=O)N(c2ccccn2)C(C)c2ccco2)c1 (centres undefined) the results were Cneo AK release 0, miR122 inh 13, HIV Env fusion -2, GSIS activator 9, F508del corr -1 and rRNA inh HTS 3.
Screening C#CCN(C[C@H]1[C@H](OC(=O)Nc2cccs2)[C@H](OC(=O)Nc2cccs2)CN(C(=O)OC(C)C)N1C(=O)OC(C)C)S(=O)(=O)c1ccc(C)cc1 returned HIV Env fusion 117*, GSIS activator -9, F508del corr 2 and rRNA inh HTS 32.
Screening Nc1cccc2c(O)cccc12 returned HIV Env fusion 8, GSIS activator -7, F508del corr 1 and rRNA inh HTS -28*.
Screening CO[C@@H]1CN(C)C(=O)c2cc(NC(C)=O)ccc2OC[C@@H](C)N(Cc2ccc(F)cc2)C[C@@H]1C returned Cneo AK release -4, miR122 inh 0[16.7 µM], GSIS activator -12, F508del corr 2 and rRNA inh HTS -2.
For Nc1nc(Nc2ccccc2F)nc(N2CCOCC2)c1[N+](=O)[O-] the results were miR122 inh -2, HIV Env fusion 0, GSIS activator 5, F508del corr -4 and rRNA inh HTS -20*.
`COc1ccc(S(=O)(=O)N2CCOCC2)cc1NC(=O)CSc1ccccc1` gave Cneo AK release 1, miR122 inh -8, HIV Env fusion 12, GSIS activator 15, F508del corr 4 and rRNA inh HTS -5.
For Cc1cccc(S(=O)(=O)N2C[C@H](O)COC[C@@H]3O[C@H](CC(=O)NCc4ccncn4)CC[C@H]32)c1 the results were Cneo AK release 1, miR122 inh 3[16.7 µM], GSIS activator 8, F508del corr 0 and rRNA inh HTS 4.
`CCCNC(=O)Nc1ccc2c(c1)OC[C@@H](C)N(C(=O)C1CCCCC1)C[C@H](C)[C@@H](OC)CN(C)C2=O` gave Cneo AK release -3, miR122 inh 2[16.7 µM], GSIS activator -4, F508del corr -1 and rRNA inh HTS -1.
`COc1cc2c(cc1OC)C(=O)N1[C@H]3c4cc(C)ccc4OC[C@@H]3[C@H](c3ccccc3)[C@]1(C)C(=O)N2` gave Cneo AK release -3, miR122 inh -3, HIV Env fusion -43, GSIS activator -2, F508del corr -3 and rRNA inh HTS 12.
